ChEMBL document CHEMBL1152821, “Discovery of novel DNA gyrase inhibitors by high-throughput virtual screening” (Antimicrob Agents Chemother, 2007)
Values belong to the molecule of their own block, whether it stands above or below them. The source made the active and inactive calls. The calls are words filed in the database; no cut-off is given here.

Legend:
[1] = Inhibition of Escherichia coli recombinant DNA gyrase-mediated supercoiling of relaxed pRSET A-DNA by agarose gel electrophoresis
Procedure, shortened: (§1)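 Gyrase reconstituted from purified GyrA and GyrB (1:1.4); substrate is pRSET A relaxed with wheat germ topo I. 0.5 μg DNA and drug preincubated on ice 10 min in Tris-acetate pH 7.9, KOAc, Mg acetate, DTT, 1.5 mM ATP, spermidine, BSA. Started with 2.5 nM GyrA/3.5 nM GyrB, 30°C 30 min, then SDS/EDTA stop. 1% agarose gel, ethidium stain, densitometry; % supercoiled versus no-drug control.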

[2] = biological target: T1, DNA gyrase (Escherichia coli) (UniProt P0AES6+P0AES4); test: Inhibition of Escherichia coli recombinant DNA gyrase assessed as enzyme-mediated supercoiling of relaxed pRSET A-DNA at 170 uM by agarose gel electrophoresis in presence of 0.025% Triton X-100; assay type: protein-complex assay; design: scale not given: the % may be the effect or the level left; procedure, shortened: as §1
[3] = system: Nucleic Acid; test: Binding affinity to pGEM2 DNA assessed as DNA intercalation at >=50 uM by DNA unwinding assay; assay type: nucleic-acid assay
Procedure, shortened: (§2)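 Drug-induced DNA unwinding measured with pGEM2 plasmid DNA relaxed by wheat germ DNA topoisomerase I, following a previously described method.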

[4] = biological target: T1, DNA gyrase (Escherichia coli); test: Inhibition of Escherichia coli recombinant DNA gyrase assessed as enzyme-mediated supercoiling of relaxed pRSET A-DNA at 170 uM by agarose gel electrophoresis; assay type: protein-complex assay; design: scale not given: the % may be the effect or the level left; procedure, shortened: as §1
[5] = biological target: T1, DNA gyrase (Escherichia coli); test: Inhibition of Escherichia coli recombinant DNA gyrase assessed as enzyme-mediated supercoiling of relaxed pRSET A-DNA at 170 uM by agarose gel electrophoresis in presence of 0.01% Triton X-100; assay type: protein-complex assay; design: scale not given: the % may be the effect or the level left; procedure, shortened: as §1
[6] = system: Nucleic Acid; test: Binding affinity to pGEM2 DNA assessed as DNA intercalation at 1600 uM by DNA unwinding assay; assay type: nucleic-acid assay; procedure, shortened: as §2
[7] = system: Nucleic Acid; test: Binding affinity to pGEM2 DNA assessed as DNA intercalation at 1.6 mM by DNA unwinding assay
[8] = system: Escherichia coli; test: Inhibition of Escherichia coli DNA gyrase B ATPase activity up to 1.5 mM by spectrophotometry
Procedure, shortened: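 DNA-independent ATPase of purified E. coli GyrB (40 nM) with 2 mM ATP, read spectrophotometrically by coupling ATP hydrolysis to NADH oxidation. Ki calculated as Ki(app)/(1 + [ATP]/Km), with Km 0.3 mM for E. coli gyrase ATPase.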

[9] = system: Escherichia coli; test: Antibacterial activity against Escherichia coli XL1-Blue assessed as growth inhibition at 64 uM after 30 mins; assay type: functional, organism-based
Procedure, shortened: (§3)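 Log-phase E. coli XL1-Blue (overnight LB cultures at 37°C diluted to OD595 0.05 in fresh LB, shaken at 37°C until log phase) transferred into flasks containing filter-sterilized drug at various concentrations. Shaking growth continued at 37°C. Growth followed by culture absorbance at OD595 over time.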

[10] = biological target: T1, DNA gyrase (Escherichia coli); test: Inhibition of Escherichia coli recombinant DNA gyrase assessed as enzyme-mediated supercoiling of relaxed pRSET A-DNA at 640 uM by agarose gel electrophoresis; assay type: protein-complex assay; design: scale not given: the % may be the effect or the level left
Procedure, shortened: (§4)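 GyrA and GyrB, expressed in E. coli XL1-Blue and purified, reconstituted 1:1.4 (2.5 nM GyrA, 3.5 nM GyrB). Substrate was 0.5 μg relaxed pRSET A DNA (topoisomerase I-relaxed). Buffer: 25 mM Tris-acetate pH 7.9, 20 mM K acetate, 10 mM Mg acetate, 2 mM DTT, 1.5 mM ATP, 5 mM spermidine, 50 μg/ml BSA. Drug preincubated 10 min on ice; reaction 30 min at 30°C. Run on 1% agarose 20 h, stained with ethidium bromide, bands quantitated. % supercoiled DNA expressed relative to no-drug control.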

[11] = Inhibition of Escherichia coli DNA gyrase B ATPase activity by spectrophotometry
Procedure, shortened: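 DNA-independent ATPase of purified E. coli GyrB (40 nM) with 2 mM ATP. ATP hydrolysis coupled to NADH oxidation and read spectrophotometrically. Ki calculated from Ki(app) as Ki = Ki(app)/(1 + [ATP]/Km), taking Km 0.3 mM for E. coli gyrase ATPase.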

[12] = biological target: T1, DNA gyrase (Escherichia coli); test: Inhibition of Escherichia coli recombinant DNA gyrase assessed as enzyme-mediated supercoiling of relaxed pRSET A-DNA at 640 uM by agarose gel electrophoresis in presence of 0.01% Triton X-100; assay type: protein-complex assay; design: scale not given: the % may be the effect or the level left; procedure, shortened: as §4
[13] = system: Escherichia coli; test: Inhibition of Escherichia coli recombinant DNA gyrase-mediated supercoiling activity of relaxed pRSET A-DNA at 192 uM by agarose gel electrophoresis; design: scale not given: the % may be the effect or the level left; procedure, shortened: as §4
[14] = system: Escherichia coli; test: Antibacterial activity against Escherichia coli XL1-Blue assessed as growth inhibition at 21 uM after 60 mins; assay type: functional, organism-based; procedure, shortened: as §3
[15] = system: Nucleic Acid; test: Binding affinity to pGEM2 DNA assessed as DNA intercalation at 640 uM by DNA unwinding assay; assay type: nucleic-acid assay
[16] = system: Escherichia coli; test: Antibacterial activity against Escherichia coli XL1-Blue assessed as complete inhibition at 192 uM with in 30 mins; assay type: functional, organism-based; procedure, shortened: as §3
[17] = system: Nucleic Acid; test: Binding affinity to pGEM2 DNA assessed as DNA intercalation at 100 uM by DNA unwinding assay; assay type: nucleic-acid assay; procedure, shortened: as §2

IC50 [1]: 50 µM
Activity [2]: 12%
Activity [3]: Active
Activity [4]: 7%
Activity [5]: 13%
SMILES: O=c1ccc2nccc3c4ccccc4n1c23 [CANTHIN-6-ONE]

SMILES: CO[C@@H]1[C@@H](OC(=O)c2ccc(C)[nH]2)[C@@H](O)[C@@H](Oc2ccc3c(O)c(NC(=O)c4c[nH]c(C(=O)Nc5c(O)c6ccc(O[C@H]7OC(C)(C)[C@H](OC)[C@@H](OC(=O)c8ccc(C)[nH]8)[C@H]7O)c(C)c6oc5=O)c4C)c(=O)oc3c2C)OC1(C)C [COUMERMYCIN]
IC50 [1]: 0.04 µM

IC50 [1]: 737 µM
Activity [6]: inactive
SMILES: O=Cc1c[nH]nn1

IC50 [1]: 814 µM
Activity [7]: inactive
Activity [8]: inactive
Activity [6]: inactive
SMILES: NC(=O)c1[nH]cnc1N

SMILES: O=NNc1cnc(O)nc1O
IC50 [1]: 338 µM
Activity [9]: Active
Activity [10]: 10%
Ki [11]: 149 µM
Activity [12]: 17%
Activity [13]: > 30%
Activity [14]: Active
Activity [15]: inactive
Activity [16]: Active
Activity [6]: inactive

IC50 [1]: 1.2 µM
SMILES: O=C(O)c1cn(C2CC2)c2cc(N3CCNCC3)c(F)cc2c1=O [CIPROFLOXACIN]

IC50 [1]: 72 µM
Activity [17]: inactive
SMILES: O=c1[nH]nc(-c2cc(-c3ccccc3)nc3ccccc23)o1
